Data on 6 molecules can be found in ChEMBL document CHEMBL3244220, “Diuretic activity of Mannich base derivatives of ethacrynic acid and certain ethacrynic acid analogues” (J Med Chem, 1978).

Data set [1] deals with Canis familiaris. Put plainly: Toxicity in mongrel dog assessed as change in blood pressure at 17 umol/kg, iv for 10 mins. It counts as organism-based, Canis lupus familiaris. The settings on record: in vivo.
Data set [2] has as its system Canis familiaris. Put plainly: Diuretic activity in mongrel dog assessed as decrease in glomerular filtration rate during 2 hrs period at 17 umol/kg, iv for 10 mins. It counts as functional, organism-based. The settings on record: Canis lupus familiaris, Urine. The essentials: (§1)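 Single 17.0 μmol/kg iv dose in 10 mL 0.9% saline, given over 10 min; sodium salts formed with NaHCO3 where needed. GFR from plasma and urine inulin; Na by flame photometry. Changes per kg computed for each 10-min period after dosing minus the predrug period; mean Δ ± SEM, paired comparison, p < 0.05.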

For data set [3], the system named is Canis familiaris. Nature of the data set: Inhibition of ethacrynic acid-induced diuresis in mongrel dog assessed as decrease in glomerular filtration rate during 2 hrs period at 17 umol/kg, iv for 10 mins. The class given is organism-based, Canis lupus familiaris. As to conditions: in vivo. The essentials:
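Dogs received 17.0 μmol/kg iv over 10 min, and renal parameters were followed for 2 h. Sodium ethacrynate, 3.3 μmol/kg iv in 10 mL saline over 10 min, was then given. Inulin GFR/kg and Na excretion/kg were taken per 10-min period as change from the predrug value; mean Δ ± SEM; paired comparison, p < 0.05.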

Data set [4] is described as follows: Solubility of the compound in 0.9% saline. It counts as physicochemical. The settings on record: buffer.
Data set [5] in a line: Metabolic stability in dog urine assessed as ethacrynic acid release after 72 hrs at pH 7 +/- 0.5 by NMR/TLC analysis. It counts as ADME, tissue-based, Canis lupus familiaris. The settings on record: pH 7, 72 h.
Data set [6] relates to Canis familiaris. Nature of the data set: Diuretic activity in mongrel dog assessed as decrease in rate of sodium excretion during 2 hrs period at 17 umol/kg, iv for 10 mins. As to conditions: Canis lupus familiaris, Urine. It counts as functional, organism-based. The essentials:
as §1

A short description of data set [7]: Biotransformation in mongrel dog assessed as ethacrynic acid-glutathione in urine at 17 umol/kg, iv for 10 mins after 2 hrs. It counts as ADME, organism-based, Canis lupus familiaris. As to conditions: in vivo. The essentials: (§2)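 Dogs given 17.0 μmol/kg iv in 10 mL 0.9% saline, prepared 3–5 min before dosing and infused over 10 min. Urine collected for 2 h after dosing and freeze-dried in 1-h portions; control urine from nine 10-min predrug periods handled the same way. Residues taken up in H2O and run on cellulose TLC in n-BuOH–C6H6–MeOH–H2O (20:10:12.5:10); spots located by UV and ninhydrin.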

Data set [8] can be described thus: Biotransformation in mongrel dog assessed as ethacrynic acid-cysteine in urine at 17 umol/kg, iv for 10 mins after 2 hrs. The class given is ADME, organism-based, Canis lupus familiaris. The settings on record: in vivo. The procedure, abridged: as §2
For data set [9], the system named is Canis familiaris. Nature of the data set: Toxicity in mongrel dog assessed as increase in systolic pressure at 17 umol/kg, iv for 10 mins. The settings on record: in vivo. It counts as organism-based, Canis lupus familiaris.
The test system of data set [10] is Canis familiaris. Nature of the data set: Toxicity in mongrel dog assessed as increase in diastolic pressure at 17 umol/kg, iv for 10 mins. As to conditions: in vivo. It counts as organism-based, Canis lupus familiaris.

Active and inactive are the calls of the source. The rule behind the calls is not given here.

Take `C=C(CC)C(=O)c1ccc(OCC(=O)[O-])cc1.[Na+]`: the Activity result with Canis familiaris [1] and in the data set with Canis familiaris [3] was “Non-toxic” throughout. For the same molecule, the outcome with Canis familiaris [2] was inactive.

For `CN(C)CC(C)(C)C(=O)c1ccc(OCC(=O)O)c(Cl)c1Cl.Cl`, the Activity entry in the data set on Canis familiaris [1] is reported as “Non-toxic”; in the data set with Canis familiaris [3] it was “Toxic”. Further, in data set [4], the solubility entry is recorded as “soluble”. In data set [5], the Stability entry is reported as “Stable”. For the same molecule, the result in the data set with Canis familiaris [2] and in the data set on Canis familiaris [6] was inactive.

In the case of `CCC(CN(C)C)C(=O)c1ccc(OCC(=O)O)c(Cl)c1Cl.Cl` (stereo not given), in the data set on Canis familiaris [1], the Activity result was “Non-toxic”. Further, the solubility entry in data set [4] is listed as “soluble”. Moreover, the Drug metabolism result in [7] and in data set [8] was “metabolite_detected” throughout. Further, in data set [5], the Stability entry was “Unstable”. Also, the outcome with Canis familiaris [2] was Active.

With `CCC(CN(C)C)C(=O)c1ccc(OCC(=O)O)cc1.Cl` (stereo not given), the Activity result in the data set with Canis familiaris [1] and in the data set with Canis familiaris [3] was “Non-toxic” throughout. Also, in data set [4], the solubility result was “soluble”. The Stability entry in data set [5] was “Stable”. Further, the outcome with Canis familiaris [2] was inactive.

Regarding `C=C(CC)C(=O)c1ccc(OCC(=O)[O-])c(Cl)c1Cl.[Na+]` [ETHACRYNATE SODIUM], in the data set on Canis familiaris [1], the Activity result is on record as “Non-toxic”. For the same molecule, in the data set with Canis familiaris [2], the result was Active.

Turning to `C=C(C)C(=O)c1ccc(OCC(=O)[O-])c(Cl)c1Cl.[Na+]`, the Activity entry in the data set on Canis familiaris [9] and with Canis familiaris [10] was “Toxic” in each case. Further, in the data set on Canis familiaris [2], the result was Active.
